Activity calls are given as the source filed them. No cut-off for these calls is given here.
Experiments:
[1] = tested on: Mus musculus; assay: Hepatoprotective activity in ip dosed ICR mouse assessed as reduction in GalN/LPS-induced mortality at 200 mg/kg, ip administered 1 hr prior to GalN/LPS challenge measured after 24 hrs of GalN/LPS injection; format: functional, organism-based; parameters: dose 200 mg/kg
Procedure, shortened: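 15 male ICR mice per group received compound (25–200 mg/kg) in 10% Tween 80–saline ip 1 h before ip GalN 700 mg/kg plus E. coli 026:B6 LPS 10 μg/kg in PBS; survival monitored over 24 h after challenge.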

[2] = tested on: Mus musculus; assay: Hepatoprotective activity in GalN/LPS -stimulated ICR mouse assessed as decrease in Bax expression level at 200 mg/kg, ip administered 1 hr prior to GalN/LPS challenge measured after 3 hrs of GalN/LPS injection by Western blotting; format: functional, organism-based; parameters: dose 200 mg/kg
Procedure, shortened: (§1)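 Male ICR mice (25–30 g), fasted overnight, water ad libitum. Compound suspended in 10% Tween 80–saline, given ip 1 h before ip GalN (700 mg/kg) plus E. coli 026:B6 LPS (10 μg/kg) in PBS. Liver homogenized in lysis buffer; 10 μg protein per lane on 10% SDS-PAGE, semidry transfer to nitrocellulose, blocked in 5% skim milk/TBS. Overnight 4 °C primary antibody; β-actin reference. 8–10 mice per group.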

[3] = tested on: Mus musculus; assay: Hepatoprotective activity in GalN/LPS -stimulated ICR mouse assessed as decrease in caspase-8 activity at 200 mg/kg, ip administered 1 hr prior to GalN/LPS challenge measured after 8 hrs of GalN/LPS injection relative to control; format: functional; parameters: scale not given: the % may be the effect or the level left; conditions: route intraperitoneal
Procedure, shortened: (§2)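 Liver taken 8 h after GalN (700 mg/kg)/LPS (10 μg/kg) ip, homogenized in 25 mM Tris, 5 mM MgCl2, 1 mM EGTA with protease inhibitors; 40000g supernatant, 10 mM DTT added. 30 μg protein preincubated 15 min at room temperature in HEPES/EDTA/NaCl/Triton/DTT buffer, then 200 μM peptide substrate (DEVD for caspase-3, IETD for caspase-8) at 37 °C; fluorescence (400/490 nm) read at 120 min; expressed as % of control.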

[4] = tested on: Mus musculus; assay: Hepatoprotective activity in GalN/LPS-stimulated ICR mouse assessed as decrease in ratio of phosphorylated Bim EL protein expression level at 200 mg/kg, ip administered 1 hr prior to GalN/LPS challenge measured after 3 hrs of GalN/LPS injection by Western blotting; format: functional, organism-based; parameters: dose 200 mg/kg; procedure, shortened: as §1
[5] = tested on: Mus musculus; assay: Hepatoprotective activity in GalN/LPS -stimulated ICR mouse assessed as decrease in caspase-3 activity at 200 mg/kg, ip administered 1 hr prior to GalN/LPS challenge measured after 8 hrs of GalN/LPS injection relative to control; format: functional; parameters: scale not given: the % may be the effect or the level left; conditions: route intraperitoneal; procedure, shortened: as §2
[6] = tested on: Mus musculus; assay: Hepatoprotective activity in GalN/LPS -stimulated ICR mouse assessed as suppression of cytochrome c level at 200 mg/kg, ip administered 1 hr prior to GalN/LPS challenge measured after 8 hrs of GalN/LPS injection by Western blotting; format: functional, organism-based; parameters: dose 200 mg/kg
Procedure, shortened: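 Male ICR mice; compound in 10% Tween 80–saline ip 1 h before ip GalN 700 mg/kg/LPS 10 μg/kg; liver taken 8 h later. Cytosolic fraction prepared by NE-PER extraction. 50 μg cytosolic protein run on 12% SDS-PAGE, blotted to nitrocellulose, blocked with 5% nonfat milk/PBS, probed 1 h at room temperature with monoclonal anti-cytochrome c, β-actin as reference, HRP secondary. 8–10 mice per group.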

[7] = tested on: Mus musculus; assay: Hepatoprotective activity in GalN/LPS -stimulated ICR mouse assessed as decrease in ratio of phosphorylated BimL protein expression level at 200 mg/kg, ip administered 1 hr prior to GalN/LPS challenge measured after 3 hrs of GalN/LPS injection by Western blotting; format: functional, organism-based; parameters: dose 200 mg/kg; procedure, shortened: as §1
[8] = tested on: Mus musculus; assay: Hepatoprotective activity in GalN/LPS -stimulated ICR mouse assessed as decrease in serum alanine amino transferase level at 200 mg/kg, ip administered 1 hr prior to GalN/LPS challenge measured after 8 hrs of GalN/LPS injection; format: functional; conditions: route intraperitoneal
Procedure, shortened: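 Fasted male ICR mice given compound ip in 10% Tween 80–saline 1 h before ip GalN (700 mg/kg)/LPS (10 μg/kg) in PBS. Blood sampled 8 h after challenge; serum ALT measured with an automatic analyzer, reported in U/L. 8–10 mice per group.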

[9] = tested on: Mus musculus; assay: Hepatoprotective activity in GalN/LPS -stimulated ICR mouse assessed as reduction in phosphorylated JNK p-54 expression level at 200 mg/kg, ip administered 1 hr prior to GalN/LPS challenge measured after 3 hrs of GalN/LPS injection by Western blotting; format: functional, organism-based; parameters: dose 200 mg/kg; procedure, shortened: as §1
[10] = tested on: Mus musculus; assay: Hepatoprotective activity in GalN/LPS -stimulated ICR mouse assessed as suppression of TRADD expression level at 200 mg/kg, ip administered 1 hr prior to GalN/LPS challenge measured after 3 hrs of GalN/LPS injection by Western blotting; format: functional, organism-based; parameters: dose 200 mg/kg; procedure, shortened: as §1
[11] = tested on: Mus musculus; assay: Hepatoprotective activity in GalN/LPS -stimulated ICR mouse assessed as decrease in serum TNFalpha level at 200 mg/kg, ip administered 1 hr prior to GalN/LPS challenge measured after 1 hr of GalN/LPS injection by ELISA; format: functional; conditions: route intraperitoneal
Procedure, shortened: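 Male ICR mice dosed ip (10% Tween 80–saline) 1 h before ip GalN 700 mg/kg plus LPS 10 μg/kg. Serum TNF-α quantified 1 h after challenge by mouse ELISA kit following kit instructions. 8–10 mice per group.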

[12] = tested on: Mus musculus; assay: Hepatoprotective activity in GalN/LPS -stimulated ICR mouse assessed as decrease in Bid expression level at 200 mg/kg, ip administered 1 hr prior to GalN/LPS challenge measured after 3 hrs of GalN/LPS injection by Western blotting; format: functional, organism-based; parameters: dose 200 mg/kg; procedure, shortened: as §1
[13] = tested on: Mus musculus; assay: Hepatoprotective activity in GalN/LPS -stimulated ICR mouse assessed as reduction in number of apoptotic hepatocytes at 200 mg/kg, ip administered 1 hr prior to GalN/LPS by TUNEL assay; format: functional, organism-based; parameters: dose 200 mg/kg; conditions: Hepatocyte
Procedure, shortened: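 Liver sections from male ICR mice pretreated ip 1 h before GalN (700 mg/kg)/LPS (10 μg/kg). Apoptotic hepatocytes detected with an in situ TUNEL kit; TUNEL-positive cells counted microscopically across 200 histological fields.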

[14] = tested on: Mus musculus; assay: Hepatoprotective activity in GalN/LPS -stimulated ICR mouse assessed as reduction in phosphorylated JNK p-46 expression level at 200 mg/kg, ip administered 1 hr prior to GalN/LPS challenge measured after 3 hrs of GalN/LPS injection by Western blotting; format: functional, organism-based; parameters: dose 200 mg/kg; procedure, shortened: as §1
[15] = tested on: Mus musculus; assay: Hepatoprotective activity in ICR mouse assessed as reduction in GalN/LPS-induced mortality at 200 mg/kg, ip administered 1 hr prior to GalN/LPS challenge measured after 24 hrs of GalN/LPS injection; format: functional, organism-based; parameters: dose 200 mg/kg; scale not given: the % may be the effect or the level left
Procedure, shortened: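 Male ICR mice (25–30 g), fasted overnight with water ad libitum. Pretreatment ip, suspended in 10% Tween 80–saline, 1 h before ip GalN (700 mg/kg) plus E. coli 026:B6 LPS (10 μg/kg) in PBS. Survival monitored for 24 h after GalN/LPS; 15 mice per group.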

Compound | Activity [1] | inhibition [2] | Activity [3] [%] | inhibition [4] | Activity [5] [%] | inhibition [6] | inhibition [7] | Activity [8] [U/L] | inhibition [9] | inhibition [10] | Activity [11] [pg/mL] | inhibition [12] | Activity [13] | inhibition [14] | Activity [15] [%]
O=c1cc(-c2ccc(O)c(O)c2)oc2cc(O)cc(O)c12 [LUTEOLIN] | Dose-dependent effect | Active | 176.8 | Active | 251.7 | Active | Active | 1059 | Active | Active | 574.2 | Active | Active | Active | 
SILYMARIN |  |  |  |  |  |  |  |  |  |  |  |  |  |  | 13.3

— ChEMBL document CHEMBL1909503, “Protective effects of luteolin against apoptotic liver damage induced by D-galactosamine/lipopolysaccharide in mice” (2011)
